From ChEMBL document CHEMBL3868583, “6-Aryl substituted 4-(4-cyanomethyl) phenylamino quinazolines as a new class of isoform-selective PI3K-alpha inhibitors” (Eur J Med Chem, 2016)
Converted amounts (≈) assume the structure as drawn.

Key:
[1] = Cytotoxicity against human PC3 cells assessed as cell growth inhibition after 48 hrs by MTT assay; format: functional; details: PC-3, 48 h
How it was run: (§1)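 MTT assay: 3 × 10^3 cells/well seeded, compounds added after 24 h at final […], 48 h exposure. MTT (2.5 mg/mL in PBS) added, formazan dissolved in DMSO, absorbance 570 nm. Viability as % of untreated; three independent experiments, mean ± SD.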

[2] = Cytotoxicity against human MCF7 cells assessed as cell growth inhibition after 48 hrs by MTT assay; format: functional; details: MCF7, 48 h; how it was run: as §1
[3] = molecular target: Phosphatidylinositol 4,5-bisphosphate 3-kinase catalytic subunit alpha isoform (Homo sapiens, UniProt P42336); test: Inhibition of PI3Kalpha (unknown origin) using diC8 PIP2 as substrate at 0.5 uM after 80 mins by ADP-glo assay
Sequence of Phosphatidylinositol 4,5-bisphosphate 3-kinase catalytic subunit alpha isoform (P42336 whole entry, canonical isoform): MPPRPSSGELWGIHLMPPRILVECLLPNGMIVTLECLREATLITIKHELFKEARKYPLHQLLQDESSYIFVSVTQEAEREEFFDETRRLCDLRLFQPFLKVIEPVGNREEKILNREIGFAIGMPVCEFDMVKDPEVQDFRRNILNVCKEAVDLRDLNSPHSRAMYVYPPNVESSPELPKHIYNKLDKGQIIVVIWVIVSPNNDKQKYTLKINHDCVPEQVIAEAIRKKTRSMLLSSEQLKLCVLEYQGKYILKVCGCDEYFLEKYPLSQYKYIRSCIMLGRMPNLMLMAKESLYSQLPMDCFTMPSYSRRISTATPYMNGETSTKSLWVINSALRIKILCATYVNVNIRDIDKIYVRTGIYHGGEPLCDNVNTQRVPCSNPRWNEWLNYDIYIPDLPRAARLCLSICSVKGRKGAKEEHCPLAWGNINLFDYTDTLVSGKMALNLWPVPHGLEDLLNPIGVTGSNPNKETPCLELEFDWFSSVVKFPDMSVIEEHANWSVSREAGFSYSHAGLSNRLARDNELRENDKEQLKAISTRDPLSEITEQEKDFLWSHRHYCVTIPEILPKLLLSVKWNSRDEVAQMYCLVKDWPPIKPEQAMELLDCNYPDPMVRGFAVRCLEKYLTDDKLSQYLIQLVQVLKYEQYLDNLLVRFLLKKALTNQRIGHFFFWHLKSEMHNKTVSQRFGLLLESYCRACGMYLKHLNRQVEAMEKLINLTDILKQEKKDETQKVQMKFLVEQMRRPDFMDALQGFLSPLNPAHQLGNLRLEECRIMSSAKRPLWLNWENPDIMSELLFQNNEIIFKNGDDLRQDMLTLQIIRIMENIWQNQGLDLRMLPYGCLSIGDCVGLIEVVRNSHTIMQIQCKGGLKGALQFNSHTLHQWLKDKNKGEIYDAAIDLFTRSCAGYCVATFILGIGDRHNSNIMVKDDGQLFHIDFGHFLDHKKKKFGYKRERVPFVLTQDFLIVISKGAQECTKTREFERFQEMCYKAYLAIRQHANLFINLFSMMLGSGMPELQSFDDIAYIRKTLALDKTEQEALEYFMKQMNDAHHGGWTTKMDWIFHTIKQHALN

[4] = Cytotoxicity against human PANC1 cells assessed as cell growth inhibition after 48 hrs by MTT assay; format: functional; details: PANC-1, 48 h; how it was run: as §1
[5] = Cytotoxicity against human A375 cells assessed as cell growth inhibition after 48 hrs by MTT assay; format: functional; details: A-375, 48 h; how it was run: as §1
[6] = Cytotoxicity against human HL60 cells assessed as cell growth inhibition after 48 hrs by MTT assay; format: functional; details: HL-60, 48 h; how it was run: as §1
Homo sapiens [7] = species on record: Homo sapiens; test: Selectivity ratio of IC50 for PI3Kdelta (unknown origin) to IC50 for PI3Kalpha (unknown origin)
Homo sapiens [8] = species on record: Homo sapiens; test: Selectivity ratio of IC50 for PI3Kbeta (unknown origin) to IC50 for PI3Kalpha (unknown origin)
Homo sapiens [9] = species on record: Homo sapiens; test: Selectivity ratio of IC50 for PI3Kgamma (unknown origin) to IC50 for PI3Kalpha (unknown origin)
[10] = Thermodynamic equilibrium solubility of compound in simulated intestinal fluid up to 300 ug after 4 hrs by UV absorbance method; format: ADME; details: read-out: Therm_solubility
How it was run: (§2)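 Methanol stock evaporated in wells to give 1–300 µg solid; 200 µl medium (water, PBS, SGF or SIF) added, shaken 300 rpm 4 h at 25 ± 1 °C, equilibrated overnight, centrifuged; supernatant UV absorbance at λmax; saturation point from concentration–absorbance curve; triplicate.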

[11] = Thermodynamic equilibrium solubility of compound in water up to 300 ug after 4 hrs by UV absorbance method; format: physicochemical; details: read-out: Therm_solubility; how it was run: as §2
[12] = Thermodynamic equilibrium solubility of compound in PBS up to 300 ug after 4 hrs by UV absorbance method; format: physicochemical; details: read-out: Therm_solubility; how it was run: as §2
[13] = Thermodynamic equilibrium solubility of compound in simulated gastric fluid up to 300 ug after 4 hrs by UV absorbance method; format: ADME; details: read-out: Therm_solubility; how it was run: as §2

SMILES	GI50 [1] [µM]	GI50 [2] [µM]	inhibition [3] [%]	GI50 [4] [µM]	GI50 [5] [µM]	GI50 [6] [µM]	Ratio IC50 (Homo sapiens [7])	Ratio IC50 (Homo sapiens [8])	Ratio IC50 (Homo sapiens [9])	solubility thermodynamic at 4 h [10] [µg/mL]	solubility thermodynamic at 4 h [11] [µg/mL]	solubility thermodynamic at 4 h [12] [µg/mL]	solubility thermodynamic at 4 h [13] [µg/mL]
N#CCc1ccc(Nc2ncnc3ccc(-c4cc5ccccc5o4)cc23)cc1	8	9	29.8	28	10	17							
N#CCc1ccc(Nc2ncnc3ccc(-c4ccc(F)cc4F)cc23)cc1	28	10	17	21	9	7							
N#CCc1ccc(Nc2ncnc3ccc(-c4cc5ccccc5s4)cc23)cc1	13	8	2.7	24	14	14							
CC(=O)c1ccc(-c2ccc3ncnc(Nc4ccc(CC#N)cc4)c3c2)cc1	24	45	44	13	32	28	> 37	> 37	0.5				
N#CCc1ccc(Nc2ncnc3ccc(-c4ccc5c(c4)OCCO5)cc23)cc1	34	34	33	32	27	21	> 29.2	> 29.2	4				
C=Cc1ccc(-c2ccc3ncnc(Nc4ccc(CC#N)cc4)c3c2)cc1	34	11	36.4	32	27	16	1	1					
N#CCc1ccc(Nc2ncnc3ccc(-c4cccc5c4sc4ccccc45)cc23)cc1	18	34		33	34	31							
N#CCc1ccc(Nc2ncnc3ccc(-c4cccc([N+](=O)[O-])c4)cc23)cc1	29	12	38.1	7	23	15	> 22.2	> 22.2	1.9				
CC(=O)Nc1cccc(-c2ccc3ncnc(Nc4ccc(CC#N)cc4)c3c2)c1	27	23	16.4	40	24	32							
CCOc1ccc(-c2ccc(-c3ccc4ncnc(Nc5ccc(CC#N)cc5)c4c3)cc2)cc1	17	26		33	30	16							
N#CCc1ccc(Nc2ncnc3ccc(-c4cnc5ccccc5c4)cc23)cc1	23	32		90	89	44							
N#CCc1ccc(Nc2ncnc3ccc(-c4ccc(-c5ccccc5)cc4F)cc23)cc1	14	13	20.3	33	32	16							
N#CCc1ccc(Nc2ncnc3ccc(-c4ccc(OCc5ccc(F)cc5)cc4)cc23)cc1	13	12	11	13	16	14							
N#CCc1ccc(Nc2ncnc3ccc(-c4ccc(-c5ccccc5)cc4)cc23)cc1	10	29		30	13	16							
N#CCc1ccc(Nc2ncnc3ccc(-c4ccncc4)cc23)cc1	76	32	45.6	39	35	32	> 14.2	> 14.2	0.5				
N#CCc1ccc(Nc2ncnc3ccc(-c4ccc5c(c4)OCO5)cc23)cc1	7	34	48.6	33	24	27	> 31.1	> 31.1	0.6				
Cc1ccccc1-c1ccc2ncnc(Nc3ccc(CC#N)cc3)c2c1	38	> 100	4.1	68	32	36							
N#CCc1ccc(Nc2ncnc3ccc(-c4cccc5c4oc4ccccc45)cc23)cc1	16	27	1.5	31	36	12							
N#CCc1ccc(Nc2ncnc3ccc(-c4ccc5ccccc5c4)cc23)cc1	22	16	8.2	48	31	25							
N#CCc1ccc(Nc2ncnc3ccc(-c4ccccc4C=O)cc23)cc1	21	91	1.3	90	39	42							
N#CCc1ccc(Nc2ncnc3ccc(-c4cccc(O)c4)cc23)cc1	37	15	69.9	36	28	24	2.3	5.8	16	5 (≈ 14.2 µM)	5 (≈ 14.2 µM)	5 (≈ 14.2 µM)	125 (≈ 355 µM)
